Key:
Details in all cases: stereoisomer not certain
UniProt Q8VF52 = target: T1, UniProt Q8VF52
T1 sequence (whole entry): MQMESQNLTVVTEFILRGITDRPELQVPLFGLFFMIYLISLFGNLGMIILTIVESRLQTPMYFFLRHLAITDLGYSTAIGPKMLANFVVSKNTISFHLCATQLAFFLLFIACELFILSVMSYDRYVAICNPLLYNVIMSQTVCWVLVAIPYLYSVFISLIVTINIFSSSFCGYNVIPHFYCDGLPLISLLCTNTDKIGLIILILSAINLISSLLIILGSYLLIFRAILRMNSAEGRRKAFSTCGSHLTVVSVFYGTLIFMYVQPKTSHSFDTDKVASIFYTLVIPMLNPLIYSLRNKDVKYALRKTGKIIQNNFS
Outline: (§1)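 Assay methods differ from source to source, frequently being transient luciferase assays in mammalian cell lines. For each receptor–molecule pair, the label responsive (active) applies when the original authors judged the measured signal statistically different from baseline, and non-responsive (inactive) applies otherwise.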

UniProt Q8VFM8 = target: T2, UniProt Q8VFM8
T2 sequence (whole entry): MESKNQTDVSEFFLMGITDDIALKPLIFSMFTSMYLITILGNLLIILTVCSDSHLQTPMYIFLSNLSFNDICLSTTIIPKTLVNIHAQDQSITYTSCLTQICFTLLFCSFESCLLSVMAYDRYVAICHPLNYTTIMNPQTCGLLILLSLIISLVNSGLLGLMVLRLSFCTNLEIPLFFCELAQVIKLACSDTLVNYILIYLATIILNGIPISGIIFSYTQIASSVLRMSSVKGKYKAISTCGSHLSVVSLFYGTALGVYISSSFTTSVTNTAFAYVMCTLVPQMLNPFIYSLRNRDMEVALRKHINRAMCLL
Outline: as §1

UniProt Q8VFP5 = target: T3, UniProt Q8VFP5
T3 sequence (whole entry): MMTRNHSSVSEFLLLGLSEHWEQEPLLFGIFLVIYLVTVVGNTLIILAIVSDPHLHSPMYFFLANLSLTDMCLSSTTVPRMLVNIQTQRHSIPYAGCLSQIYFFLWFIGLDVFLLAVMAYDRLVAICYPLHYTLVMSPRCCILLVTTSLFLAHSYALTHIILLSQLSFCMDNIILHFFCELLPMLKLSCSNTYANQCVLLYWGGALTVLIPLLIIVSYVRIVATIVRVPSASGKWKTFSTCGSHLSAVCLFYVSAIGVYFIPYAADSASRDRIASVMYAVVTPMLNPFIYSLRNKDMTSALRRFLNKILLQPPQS
Outline: as §1

UniProt Q8VG01 = target: T4, UniProt Q8VG01
T4 sequence (whole entry): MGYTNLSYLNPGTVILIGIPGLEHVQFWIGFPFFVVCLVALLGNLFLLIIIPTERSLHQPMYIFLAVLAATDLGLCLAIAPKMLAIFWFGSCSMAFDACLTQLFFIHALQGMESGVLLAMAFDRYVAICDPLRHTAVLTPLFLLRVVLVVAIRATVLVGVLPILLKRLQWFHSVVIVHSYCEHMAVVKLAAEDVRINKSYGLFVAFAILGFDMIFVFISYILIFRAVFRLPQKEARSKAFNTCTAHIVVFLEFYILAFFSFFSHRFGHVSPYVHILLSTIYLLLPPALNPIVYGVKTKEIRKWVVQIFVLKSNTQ
Outline: as §1

UniProt Q8VG27 = target: T5, UniProt Q8VG27
T5 sequence (whole entry): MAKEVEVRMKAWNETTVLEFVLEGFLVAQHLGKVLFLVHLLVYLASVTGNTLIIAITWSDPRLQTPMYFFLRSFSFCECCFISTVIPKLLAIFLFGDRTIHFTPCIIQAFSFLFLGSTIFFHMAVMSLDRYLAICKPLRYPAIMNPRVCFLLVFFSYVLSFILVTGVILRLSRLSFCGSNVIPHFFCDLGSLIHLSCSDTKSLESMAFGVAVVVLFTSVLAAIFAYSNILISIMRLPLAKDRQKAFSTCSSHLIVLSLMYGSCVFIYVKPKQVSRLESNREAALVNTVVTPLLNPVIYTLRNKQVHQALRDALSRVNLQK
Outline: as §1

UniProt Q8VG53 = target: T6, UniProt Q8VG53
T6 sequence (whole entry): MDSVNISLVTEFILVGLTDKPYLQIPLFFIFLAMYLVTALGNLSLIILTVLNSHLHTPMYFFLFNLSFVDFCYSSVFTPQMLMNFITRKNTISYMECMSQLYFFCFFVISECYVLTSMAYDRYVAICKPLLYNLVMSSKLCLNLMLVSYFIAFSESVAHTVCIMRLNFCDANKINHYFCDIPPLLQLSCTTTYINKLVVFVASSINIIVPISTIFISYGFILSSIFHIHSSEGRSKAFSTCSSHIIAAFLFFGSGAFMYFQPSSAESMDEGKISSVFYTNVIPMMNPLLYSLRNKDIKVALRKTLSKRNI
Outline: as §1

UniProt Q8VG64 = target: T7, UniProt Q8VG64
T7 sequence (whole entry): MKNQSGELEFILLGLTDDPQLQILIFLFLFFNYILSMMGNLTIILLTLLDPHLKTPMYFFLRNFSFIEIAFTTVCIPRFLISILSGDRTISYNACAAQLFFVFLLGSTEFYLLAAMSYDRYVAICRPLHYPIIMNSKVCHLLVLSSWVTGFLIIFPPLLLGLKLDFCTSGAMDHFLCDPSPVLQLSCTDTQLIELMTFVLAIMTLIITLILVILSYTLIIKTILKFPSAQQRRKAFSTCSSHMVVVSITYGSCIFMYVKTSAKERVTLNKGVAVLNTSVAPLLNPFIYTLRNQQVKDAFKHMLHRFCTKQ
Outline: as §1

UniProt Q8VGB9 = target: T8, UniProt Q8VGB9
T8 sequence (whole entry): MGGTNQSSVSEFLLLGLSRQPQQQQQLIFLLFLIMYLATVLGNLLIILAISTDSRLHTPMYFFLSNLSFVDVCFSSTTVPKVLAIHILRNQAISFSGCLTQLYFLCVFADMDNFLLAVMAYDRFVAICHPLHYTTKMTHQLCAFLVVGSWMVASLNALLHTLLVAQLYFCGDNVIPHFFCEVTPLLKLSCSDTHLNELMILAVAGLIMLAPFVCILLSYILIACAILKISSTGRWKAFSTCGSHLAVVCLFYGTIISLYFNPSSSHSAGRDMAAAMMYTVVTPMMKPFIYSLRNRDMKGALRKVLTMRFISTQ
Outline: as §1

UniProt Q8VGC6 = target: T9, UniProt Q8VGC6
T9 sequence (whole entry): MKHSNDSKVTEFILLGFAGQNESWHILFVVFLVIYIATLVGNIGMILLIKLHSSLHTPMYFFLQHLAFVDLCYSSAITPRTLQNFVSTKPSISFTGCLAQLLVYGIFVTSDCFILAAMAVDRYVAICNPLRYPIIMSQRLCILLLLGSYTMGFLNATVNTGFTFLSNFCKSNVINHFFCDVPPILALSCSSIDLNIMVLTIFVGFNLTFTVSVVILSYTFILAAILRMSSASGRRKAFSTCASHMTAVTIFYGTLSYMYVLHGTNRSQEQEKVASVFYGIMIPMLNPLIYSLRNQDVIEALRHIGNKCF
Outline: as §1

UniProt Q8VGJ3 = target: T10, UniProt Q8VGJ3
T10 sequence (whole entry): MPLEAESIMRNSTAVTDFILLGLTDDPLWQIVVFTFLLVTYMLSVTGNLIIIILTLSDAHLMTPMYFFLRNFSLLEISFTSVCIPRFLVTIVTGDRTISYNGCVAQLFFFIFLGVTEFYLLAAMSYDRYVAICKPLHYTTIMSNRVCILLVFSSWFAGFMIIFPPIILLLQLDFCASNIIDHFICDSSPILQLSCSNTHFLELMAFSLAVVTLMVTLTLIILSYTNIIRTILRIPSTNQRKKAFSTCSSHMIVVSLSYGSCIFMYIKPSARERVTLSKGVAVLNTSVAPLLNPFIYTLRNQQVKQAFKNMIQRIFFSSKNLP
Outline: as §1

UniProt Q8VG28 = target: UniProt Q8VG28
UniProt Q8VG28, sequence (Q8VG28 as listed by the source): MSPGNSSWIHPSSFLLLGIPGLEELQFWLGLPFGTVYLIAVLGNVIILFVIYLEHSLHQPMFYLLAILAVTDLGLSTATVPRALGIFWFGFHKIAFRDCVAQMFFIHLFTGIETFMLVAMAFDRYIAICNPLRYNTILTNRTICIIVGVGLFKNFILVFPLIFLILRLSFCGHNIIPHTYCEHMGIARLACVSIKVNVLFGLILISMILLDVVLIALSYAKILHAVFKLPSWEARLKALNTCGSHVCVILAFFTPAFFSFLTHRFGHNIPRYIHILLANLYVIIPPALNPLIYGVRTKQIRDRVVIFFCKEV
Outline: as §1

Row | Compound | odorant receptor agonist call (UniProt Q8VF52) | odorant receptor agonist call (UniProt Q8VFM8) | odorant receptor agonist call (UniProt Q8VFP5) | odorant receptor agonist call (UniProt Q8VG01) | odorant receptor agonist call (UniProt Q8VG27) | odorant receptor agonist call (UniProt Q8VG53) | odorant receptor agonist call (UniProt Q8VG64) | odorant receptor agonist call (UniProt Q8VGB9) | odorant receptor agonist call (UniProt Q8VGC6) | odorant receptor agonist call (UniProt Q8VGJ3) | odorant receptor agonist call (UniProt Q8VG28)
1 | O=CC=Cc1ccccc1 | inactive | inactive | inactive | inactive | inactive | inactive | inactive | inactive | inactive | inactive | –
2 | O=Cc1ccc2c(c1)OCO2 | inactive | inactive | inactive | inactive | inactive | inactive | inactive | inactive | inactive | inactive | –
3 | O=C(O)CCCCCCCBr | – | – | – | – | – | – | – | – | – | – | active

From the M2OR odorant receptor database
